30 compounds from ChEMBL document CHEMBL1145589, “Discovery of benzamide tetrahydro-4H-carbazol-4-ones as novel small molecule inhibitors of Hsp90” (Bioorg Med Chem Lett, 2008) can be followed below.

Experiment [1] relates to SK-BR-3. Put plainly: Inhibition of Her2 degradation in human SKBR3 cells by ELISA. The class given is functional, cell-based. The gist of the method: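 Cellular ELISA in SKBR3 cells treated 24 h with compound, then methanol-fixed; Her2 detected with mouse anti-Her2 primary and peroxidase-conjugated anti-mouse secondary antibody; IC50 determined.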
Background: An ELISA detects its analyte on a solid surface through an enzyme-linked reagent.

Experiment [2] can be described thus: Binding affinity to Hsp90 in pig spleen extract by Bradford protein assay. The class given is tissue-based, Sus scrofa.
The next experiment has as its system MDA-MB-231. Put plainly: Inhibition of cell proliferation in human MDA-MB-231 cells. The class given is functional, cell-based. In outline:
(§1)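 Cells seeded in 96-well plates; compound added 24 h later, then growth continued for a further 72 or 144 h depending on the line's growth rate before proliferation was measured.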

Experiment [3] is described as follows: Inhibition of pS6 in A375 cells. The class given is cell-based. The conditions noted are these: A-375. The gist of the method:
(§2)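 High content imaging: A375 cells treated 24 h with compound, fixed in 4% PBS-buffered formalin, probed with anti-Hsp70 or anti-phospho-S6 primary antibodies, then TRITC- or FITC-conjugated secondaries, and imaged.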

Experiment [4] has as its system SK-BR-3. Put plainly: Inhibition of Her2 degradation in human SKBR3 cells.
Experiment [5] concerns A-375. Put plainly: Induction of Hsp70 in human A375 cells. The class given is functional, cell-based. The gist of the method: as §2
The next experiment deals with HT-29. Put plainly: Inhibition of cell proliferation in human HT29 cells. The class given is functional, cell-based. The gist of the method:
as §1

Another experiment deals with MCF7. Kind of experiment: Inhibition of cell proliferation in human MCF7 cells. The class given is functional, cell-based. The gist of the method:
as §1

The test system of a further experiment is PC-3. Put plainly: Inhibition of cell proliferation in human PC3 cells. The class given is functional, cell-based. In outline:
as §1

The next experiment concerns SW-620. Kind of experiment: Inhibition of cell proliferation in human SW620 cells. The class given is functional, cell-based. The gist of the method:
as §1

The next experiment concerns SK-MEL-5. Put plainly: Inhibition of cell proliferation in human SKMEL5 cells. The class given is functional, cell-based. In outline:
as §1

Experiment [6] is described as follows: Inhibition of pErk in AU565 cells. The class given is cell-based.
Experiment [7] relates to A-375. Put plainly: Inhibition of cell proliferation in human A375 cells. The class given is functional, cell-based. In outline:
as §1

The next experiment concerns LNCaP. Put plainly: Inhibition of cell proliferation in human LNCAP cells. The class given is functional, cell-based. In outline: as §1
A further experiment deals with NCI-H460. Kind of experiment: Inhibition of cell proliferation in human NCI-H460 cells. The class given is functional, cell-based. In outline: as §1

SMILES strings stand for the structures.

For the compound `N#Cc1cc(-n2c3c(c4ccccc42)C(=O)CCC3)ccc1C(N)=O`, the concentration for half-maximal inhibition (IC50) in the experiment with SK-BR-3 [1] is above 50000 nM. For the same compound, the Kd in [2] is above 10000 nM.
On the same counts, the results for `NC(=O)c1ccc(-n2c3c(c4ccccc42)C(=O)CCC3)cc1Br` are above 10000 nM and above 10000 nM.
Take `CC1CC(=O)c2c(n(-c3ccc(C(N)=O)c(Br)c3)c3ccccc23)C1` (centres undefined): in [2], the dissociation constant (Kd) is above 10000 nM.
Take `NC(=O)c1ccc(-n2c3c(c4ccccc42)C(=O)CCC3)cc1NC1CCOCC1`: the IC50 in the experiment on MDA-MB-231 came out at 960 nM; in [3], 70 nM; in the experiment on SK-BR-3 [4], 560 nM; in the experiment on A-375 [5], 230 nM; in the experiment with HT-29, 370 nM; in the experiment on MCF7, 290 nM. Moreover, the IC50 in the experiment with PC-3 amounted to 820 nM; in the experiment on SW-620, 260 nM; with SK-MEL-5 it was 340 nM; with SK-BR-3 [1], 560 nM; in experiment [6], 590 nM; in the experiment on A-375 [7], 400 nM. The IC50 in the experiment with LNCaP came out at 700 nM; in the experiment on NCI-H460, 900 nM. The dissociation constant Kd in [2] came to 410 nM.
With `NC(=O)c1ccc(-n2c3c(c4ccccc42)C(=O)CCC3)cc1NC1CCC(O)CC1` (centres undefined), the concentration for half-maximal inhibition (IC50) in the experiment with SK-BR-3 [1] worked out at 1200 nM. Also, the Kd in experiment [2] stood at 900 nM.
In the case of `NC(=O)c1ccc(-n2c3c(c4ccccc42)C(=O)CCC3)cc1NCc1ccccc1`, the IC50 in the experiment with SK-BR-3 [1] is above 10000 nM. The compound also showed a Kd in [2] above 10000 nM.
Turning to `C=CCNc1cc(-n2c3c(c4cc(F)ccc42)C(=O)CCC3)ccc1C(N)=O`, it took 5400 nM to reach half-maximal inhibition in the experiment on SK-BR-3 [1] (IC50). Further, in [2], the Kd was found to be 250 nM.
As for `CN(C)CCNc1cc(-n2c3c(c4cc(F)ccc42)C(=O)CCC3)ccc1C(N)=O`, inhibition with SK-BR-3 [1] was half-maximal at 34000 nM (IC50). In addition, in [2], the Kd came to 1200 nM.
For the compound `CCCNc1cc(-n2c3c(c4ccccc42)C(=O)CCC3)ccc1C(N)=O`, in the experiment with SK-BR-3 [1], the midpoint of inhibition, the IC50, lay at 5300 nM. In experiment [2], this compound yielded a dissociation constant (Kd) of 350 nM.
`CC1(C)CC(=O)c2c(n(-c3ccc(C(N)=O)c(Nc4ccccc4)c3)c3ccccc23)C1` showed a dissociation constant (Kd) in [2] above 10000 nM.
Regarding `NC(=O)c1ccc(-n2c3c(c4ccccc42)C(=O)CCC3)cc1NCC1CC1`, in the experiment on SK-BR-3 [1], the IC50 is 1300 nM. Besides, the Kd in experiment [2] stood at 270 nM.
The compound `NC(=O)c1ccc(-n2c3c(c4cc(F)ccc42)C(=O)CCC3)cc1NC1CC1` displayed a concentration for half-maximal inhibition (IC50) in the experiment on SK-BR-3 [1] of 1300 nM. Further, the Kd in experiment [2] is 250 nM.
In turn, `CC1(C)CC(=O)c2c(n(-c3ccc(C(N)=O)c(NC4CC4)c3)c3ccccc23)C1` displayed an IC50 with SK-BR-3 [1] of 610 nM. In [2], this compound gave a Kd of 350 nM.
`COc1cc(-n2c3c(c4ccccc42)C(=O)CCC3)ccc1C(N)=O` returned an IC50 in the experiment with SK-BR-3 [1] above 50000 nM. In experiment [2], this compound came in with a Kd above 10000 nM.
Regarding `NC(=O)c1ccc(-n2c3c(c4ccccc42)C(=O)CCC3)cc1N`, in the experiment with SK-BR-3 [1], the IC50 is above 10000 nM. Further, the Kd in [2] stood at 2900 nM.
In the experiment on SK-BR-3 [1], `NC(=O)c1ccc(-n2c3c(c4ccccc42)C(=O)CCC3)cc1NCc1ccncc1` registered an IC50 of 5000 nM. The affinity in experiment [2], expressed as Kd, was 820 nM.
For `NC(=O)c1ccc(-n2c3c(c4ccccc42)C(=O)CCC3)cc1Nc1ccccc1`, in the experiment with SK-BR-3 [1], 2100 nM corresponded to half-maximal inhibition (IC50). In [2], this compound returned a Kd of 1000 nM.
In the experiment with SK-BR-3 [1], `CC1(C)CC(=O)c2c(n(-c3ccc(C(N)=O)cc3)c3ccccc23)C1` had an IC50 above 50000 nM. The compound also yielded a Kd in experiment [2] of 750 nM.
In the experiment on SK-BR-3 [1], `NC(=O)c1ccc(-n2c3c(c4ccccc42)C(=O)CCC3)cc1` came in with a concentration for half-maximal inhibition (IC50) above 50000 nM. In experiment [2], this compound showed a dissociation constant (Kd) of 1800 nM.
Consider `NC(=O)c1ccc(-n2c3c(c4cc(F)ccc42)C(=O)CCC3)cc1NN1CCOCC1`, for which the half-inhibitory concentration (IC50) with SK-BR-3 [1] came out at 1600 nM. The same compound showed a Kd in experiment [2] of 270 nM.
In the case of `CC1CC(=O)c2c(n(-c3ccc(C(N)=O)c(NC4CC4)c3)c3ccccc23)C1` (centres undefined), in the experiment on SK-BR-3 [1], the IC50 turned out to be 7000 nM.
The compound `NC(=O)c1ccc(-n2c3c(c4ccccc42)C(=O)CCC3)cc1NC1CC1` came in with an IC50 in the experiment with SK-BR-3 [1] of 5400 nM. The same compound showed a Kd in [2] of 350 nM.
As to `NC(=O)c1ccc(-n2c3c(c4cc(F)ccc42)C(=O)CCC3)cc1NCc1cccnc1`, the IC50 in the experiment with SK-BR-3 [1] is 6500 nM. The compound also yielded an equilibrium dissociation constant (Kd) in experiment [2] of 1100 nM.
In the experiment with SK-BR-3 [1], `COCCNc1cc(-n2c3c(c4cc(F)ccc42)C(=O)CCC3)ccc1C(N)=O` yielded an IC50 of 4100 nM. Besides, in [2], the Kd was found to be 780 nM.
In the experiment with SK-BR-3 [1], `COCCNc1cc(-n2c3c(c4ccccc42)C(=O)CCC3)ccc1C(N)=O` gave a concentration for half-maximal inhibition (IC50) of 8900 nM.
As to `NC(=O)c1ccc(-n2c3c(c4ccccc42)C(=O)CCC3)cc1NC1CCC1`, in the experiment on SK-BR-3 [1], inhibition was half-maximal at 6800 nM (IC50). For the same compound, in [2], the Kd was found to be 310 nM.
The compound `CC1CC(=O)c2c(n(-c3ccc(C(N)=O)c(NCC4CC4)c3)c3ccccc23)C1` (centres undefined) returned an IC50 with SK-BR-3 [1] of 6900 nM. For the same compound, the Kd in experiment [2] stood at 2900 nM.
The like results for `COc1ccc(CNc2cc(-n3c4c(c5ccccc53)C(=O)CCC4)ccc2C(N)=O)cc1` were, in that order, above 10000 nM and above 10000 nM.
Regarding `NC(=O)c1ccc(-n2c3c(c4cc(F)ccc42)C(=O)CCC3)cc1NCCCN1CCOCC1`, the IC50 in the experiment on SK-BR-3 [1] was found to be 2800 nM. The dissociation constant (Kd) in experiment [2] is 1100 nM.
`NC(=O)c1ccc(-n2c3c(c4ccccc42)C(=O)CCC3)cc1NCCN1CCCC1` had a concentration for half-maximal inhibition (IC50) with SK-BR-3 [1] of 31000 nM. This compound also showed a Kd in experiment [2] of 1900 nM.

Usually IC50 stands for the concentration that inhibits the measured activity by half. Lower therefore signals inhibition by little substance. As a reminder, the Kd is the concentration at which binding is half-saturated.
